How the values were obtained:
Format in all cases: functional
[1] = test system: A498; assay: Cytotoxicity against human A498 cells after 48 hrs by SRB assay; conditions: A498, 48 h
In short: (§1)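 NCI-60 human tumour cell panel screen, second stage, run by the NCI Developmental Therapeutics Program. Compounds were tested at five concentrations (0.01, 0.1, 1, 10 and 100 μM). Percentage growth was plotted against log10 concentration for each cell line. GI50, TGI and LC50 were taken from these dose-response curves.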

[2] = test system: SR; assay: Cytotoxicity against human SR cells after 48 hrs by SRB assay
In short: (§2)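 NCI-60 five-dose study run by NCI DTP at 0.01, 0.1, 1, 10 and 100 µM. Percentage growth at each level was plotted against log10 concentration for each line, and GI50, TGI and LC50 were read from the dose-response curves.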

[3] = test system: U-251; assay: Cytotoxicity against human U251 cells after 48 hrs by SRB assay; conditions: U-251, 48 h; in short: as §2
[4] = test system: NCI-H226; assay: Cytotoxicity against human NCI-H226 cells after 48 hrs by SRB assay; conditions: NCI-H226, 48 h
In short: (§3)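 Second-stage NCI-60 panel run by the NCI Developmental Therapeutics Program, covering nine tumour subpanels. Five concentrations were tested: 0.01, 0.1, 1, 10 and 100 μM. Percentage growth at each level was plotted against log10 drug concentration. GI50, TGI and LC50 were read from these dose-response curves. Subpanel MID values were divided into the full-panel MID to give selectivity ratios.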

[5] = test system: 786-0; assay: Cytotoxicity against human 786-0 cells after 48 hrs by SRB assay; conditions: 786-0, 48 h; in short: as §1
[6] = test system: PC-3; assay: Cytotoxicity against human PC3 cells after 48 hrs by SRB assay; conditions: PC-3, 48 h; in short: as §3
[7] = test system: LOX IMVI; assay: Cytotoxicity against human LOXIMVI cells after 48 hrs by SRB assay; in short: as §1
[8] = test system: MCF7; assay: Cytotoxicity against human MCF7 cells after 48 hrs by SRB assay; conditions: MCF7, 48 h; in short: as §1
[9] = Cytotoxicity against human CNS cancer cells assessed as growth inhibition after 48 hrs by SRB assay; conditions: Cancer cell lines
In short: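 NCI-60 five-dose data (0.01–100 μM) were grouped by tumour subpanel. A subpanel mean (MID) of GI50 was computed for the CNS cancer lines. A selectivity ratio was obtained as full-panel MID divided by subpanel MID: 3–6 counts as moderate, >6 as high.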

[10] = test system: DU-145; assay: Cytotoxicity against human DU145 cells after 48 hrs by SRB assay; conditions: DU-145, 48 h; in short: as §1
[11] = test system: HCC 2998; assay: Cytotoxicity against human HCC2998 cells after 48 hrs by SRB assay; conditions: HCC 2998, 48 h; in short: as §1
[12] = test system: HT-29; assay: Cytotoxicity against human HT-29 cells after 48 hrs by SRB assay; conditions: HT-29, 48 h; in short: as §1
[13] = test system: HOP-62; assay: Cytotoxicity against human HOP62 cells after 48 hrs by SRB assay; conditions: HOP-62, 48 h; in short: as §1
[14] = test system: SNB-75; assay: Cytotoxicity against human SNB75 cells after 48 hrs by SRB assay; conditions: SNB-75, 48 h; in short: as §2
[15] = test system: A549; assay: Cytotoxicity against human A549 cells after 48 hrs by SRB assay; conditions: A549, 48 h; in short: as §1
[16] = Cytotoxicity against human melanoma cells assessed as growth inhibition after 48 hrs by SRB assay; conditions: Melanoma cell
In short: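 Values come from the NCI-60 five-dose panel (0.01–100 µM). The subpanel MID is the mean GI50 over the lines of that tumour subpanel. The selectivity ratio is the full-panel MID divided by the subpanel MID; 3–6 is rated moderate and >6 high.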

[17] = test system: SK-OV-3; assay: Cytotoxicity against human SKOV3 cells after 48 hrs by SRB assay; conditions: SK-OV-3, 48 h; in short: as §3
[18] = test system: K562; assay: Cytotoxicity against human K562 cells after 48 hrs by SRB assay; conditions: K562, 48 h; in short: as §1
[19] = test system: Malme-3M; assay: Cytotoxicity against human MALME-3M cells after 48 hrs by SRB assay; in short: as §1
[20] = test system: KM12; assay: Cytotoxicity against human KM12 cells after 48 hrs by SRB assay; conditions: KM12, 48 h; in short: as §1
[21] = test system: RXF 393; assay: Cytotoxicity against human RXF393 cells after 48 hrs by SRB assay; conditions: RXF 393, 48 h; in short: as §3
[22] = test system: UO-31; assay: Cytotoxicity against human UO31 cells after 48 hrs by SRB assay; conditions: UO-31, 48 h; in short: as §2
[23] = test system: NCI-H23; assay: Cytotoxicity against human NCI-H23 cells after 48 hrs by SRB assay; conditions: NCI-H23, 48 h; in short: as §3
[24] = test system: SN12C; assay: Cytotoxicity against human SN12C cells after 48 hrs by SRB assay; in short: as §3
[25] = test system: NCI-H522; assay: Cytotoxicity against human NCI-H522 cells after 48 hrs by SRB assay; conditions: NCI-H522, 48 h; in short: as §3
[26] = test system: ACHN; assay: Cytotoxicity against human ACHN cells after 48 hrs by SRB assay; in short: as §1
[27] = test system: SF-295; assay: Cytotoxicity against human SF295 cells after 48 hrs by SRB assay; conditions: SF-295, 48 h; in short: as §3
[28] = test system: RPMI-8226; assay: Cytotoxicity against human RPMI8226 cells after 48 hrs by SRB assay; conditions: RPMI-8226, 48 h; in short: as §3
[29] = Cytotoxicity against human Hs578T cells after 48 hrs by SRB assay; conditions: Hs-578T; in short: as §1
[30] = read-out: LC50 (the source's name)

## CC(C)Sc1cc2c(c3nsnc13)C(=O)c1ccccc1C2=O
[1]
  GI50: 0.56 µM
  LC50 (concentration killing 50% of cells): 23.6 µM
  TGI: 4.28 µM
[2]
  GI50: 0.31 µM
  LC50: 7.46 µM
  TGI: 1.19 µM
[3]
  GI50: 1.48 µM
  LC50: 6.75 µM
  TGI: 3.16 µM
[4]
  GI50: 1.83 µM
  LC50 (concentration killing 50% of starting cells): 14.6 µM
  TGI: 4.64 µM
[5]
  GI50: 2.75 µM
  LC50 (concentration killing 50% of cells): 34.9 µM
  TGI: 8.14 µM
[6]
  GI50: 0.25 µM
  LC50 (concentration killing 50% of cells): 75.4 µM
  TGI: 1.38 µM
[7]
  GI50: 0.34 µM
  TGI: 1.31 µM
[7]; [30]
  CC50: 4.73 µM
[8]
  GI50: 1.71 µM
  LC50 (concentration killing 50% of cells): 8.42 µM
  TGI: 3.8 µM
[9]
  GI50: 1.79 µM
[10]
  GI50: 1.45 µM
  LC50: 26.4 µM
  TGI: 6.64 µM
[11]
  GI50: 3.46 µM
  LC50: 34.9 µM
  TGI: 11.1 µM
[12]
  GI50: 12.2 µM
  LC50: 92.7 µM
  TGI: 33.6 µM
[13]
  GI50: 2.1 µM
  LC50: 24.2 µM
  TGI: 6.53 µM
[14]
  GI50: 0.52 µM
  LC50 (concentration killing 50% of cells): 23.9 µM
  TGI: 3.95 µM
[15]
  GI50: 2.43 µM
  LC50 (concentration killing 50% of cells): 51.4 µM
  TGI: 7.94 µM
[16]
  GI50: 1.12 µM
[17]
  GI50: 2.9 µM
  LC50: 36.9 µM
  TGI: 12.6 µM
[18]
  GI50: 0.26 µM
  LC50: 14.3 µM
  TGI: 1.35 µM
[19]
  GI50: 1.12 µM
  LC50: 5.03 µM
  TGI: 2.38 µM
[20]
  GI50: 3.19 µM
  LC50 (concentration killing 50% of cells): 41.1 µM
  TGI: 11.3 µM
[21]
  GI50: 1.77 µM
  LC50 (concentration killing 50% of cells): 16.9 µM
  TGI: 4.83 µM
[22]
  GI50: 1.16 µM
  LC50: 11.9 µM
  TGI: 3.56 µM
[23]
  GI50: 0.56 µM
  LC50: 8.48 µM
  TGI: 2.58 µM
[24]
  GI50: 0.66 µM
  TGI: 2.41 µM
[24]; [30]
  CC50: 7.09 µM
[25]
  GI50: 2.38 µM
  LC50 (concentration giving 50% net cell kill): 9.96 µM
  TGI: 4.87 µM
[26]
  GI50: 1.25 µM
  LC50: 8.5 µM
  TGI: 3.26 µM
[27]
  GI50: 1.88 µM
  LC50: 9.83 µM
  TGI: 4.3 µM
[28]
  GI50: 0.29 µM
  LC50: > 100 µM
  TGI: 1.78 µM
[29]
  GI50: 1.62 µM
  LC50: > 100 µM
  TGI: 6.27 µM
